HTR2A ag: activates the mouse 5-HT2A serotonin receptor; CHO-K1 mHTR2A beta-arrestin complementation, luminescence; percent of 30 µM serotonin response; actives 0.66% (n = 360,000); AID 624169; P35363; activation, % at 7.6 µM;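 active = activation above a run cutoff, the mean activation of all tested compounds plus 3 SD, cut at about 14% in these data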;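 also: 0% = plate median of compound wells and 100% = 30 µM serotonin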
EBI2 antag: EBI2 (human) antagonism; EBI2 beta-arrestin recruitment, luminescence, 7a,25-OHC stimulated; P32249; inhibition, % at 5 µM; actives 0.81% (n = 360,000); in the data active = inhibition above about 38%;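 also: enzyme fragment complementation signal reports receptor beta-arrestin coupling in cells; 0% = agonist plus DMSO wells and 100% = wells without agonist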
APJ ag: activates the human apelin receptor APJ. actives 0.11% (n = 330,000). P35414. CHO-K1 APJ PathHunter beta-arrestin, luminescence; 0% DMSO wells, 100% apelin. activation, % at 20 µM;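 active = activation more than six SD over the plate average, tested at 20 µM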;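 also: 0% = DMSO alone and 100% = apelin-13 at 10 nM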
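system = engineered CHO-K1 APJ arrestin reporter cells | input = 1000 cells per well | timing = overnight seeding, 90 min compound at 25 °C, 1 h detection | measured by = enzyme-fragment complementation luminescence | read-out = beta-arrestin recruitment to APJ as agonist activity, luminescent signal | control set = negative DMSO alone, positive Apelin-13 at 10 nM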
APJ antagonist: APJ receptor antagonism. inhibition, % at 20 µM. P35414. actives 0.32% (n = 330,000). CHO-K1 APJ beta-arrestin complementation, luminescence;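 active = inhibition above about 40% at 20 µM, limit read from the data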;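 also: cells challenged with 10 nM apelin-13 agonist together with compound; plate controls were apelin-13 plus DMSO wells for no effect and DMSO wells lacking apelin-13 for full effect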
CXCR6 block: blocks human CXCR6 beta-arrestin recruitment | O00574 | CHO-K1 PathHunter CXCR6 beta-arrestin, luminescence | inhibition, % at 20 µM | actives 0.36% (n = 360,000); in the data active = inhibition above about 34%, passing the limit was not always enough;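 also: antagonist mode with CXCL16 agonist at 10 nM final; 0% = 10 nM CXCL16 with DMSO and 100% = unstimulated wells without agonist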
CCR6 antagonist: CCR6 (human) receptor antagonism | CHO-K1 CCR6 PathHunter beta-arrestin, luminescence, CCL20-stimulated | inhibition, % at 20 µM | actives 0.49% (n = 340,000) | AID 493098;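 active = compounds whose inhibition of the agonist-driven luminescence signal at 20 µM reaches about 50%, limit read from the data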;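 also: cells stimulated with CCL20 at 14 nM final; plate controls were DMSO with CCL20 for no effect and DMSO without agonist for full effect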
Target sequence (P51684 whole entry, looked up): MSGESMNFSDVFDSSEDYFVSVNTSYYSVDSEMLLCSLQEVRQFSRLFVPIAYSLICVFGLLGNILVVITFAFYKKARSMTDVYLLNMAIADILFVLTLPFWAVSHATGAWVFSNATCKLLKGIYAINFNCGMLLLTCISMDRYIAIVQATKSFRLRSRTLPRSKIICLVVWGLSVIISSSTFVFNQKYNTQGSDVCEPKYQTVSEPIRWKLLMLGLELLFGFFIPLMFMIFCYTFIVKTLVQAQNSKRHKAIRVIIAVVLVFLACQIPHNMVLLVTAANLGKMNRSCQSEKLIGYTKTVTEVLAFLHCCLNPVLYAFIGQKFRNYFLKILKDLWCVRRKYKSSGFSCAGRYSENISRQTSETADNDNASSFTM
Active calls of the source: *; x = not tested or not shown. In the library only some 2.1% were active in any assay of this set; here they are far more common.

SMILES | HTR2A ag | EBI2 antag | APJ ag | APJ antagonist | CXCR6 block | CCR6 antagonist
Cc1ccc(NC(=O)C(C)N2C(=O)C3C4CC(C(Br)C4Br)C3C2=O)cc1 (stereo not given) | -2 | -4 | 3 | 12 | 0 | 7
Cc1cccc(NC(=O)COC(=O)c2ccc(C)c(S(=O)(=O)N3CCCCC3)c2)c1 | -8 | 4 | -1 | 7 | 9 | 7
O=C1C=C(c2ccc(O)cc2)C[C@@H](c2ccc3c(c2)OCO3)C1 | 4 | 16 | -3 | 0 | 6 | 18
O=C(CCNS(=O)(=O)c1ccc(Br)s1)N1CCN(c2ccccc2)CC1 | 0 | 0 | x | x | -4 | 15
C(=C\c1sc(Nc2ccccc2)n[n+]1-c1ccccc1)/c1ccccc1 | 0 | -4 | x | x | 26 | 66*
NS(=O)(=O)c1ccc(NC2=CC(c3ccc([N+](=O)[O-])cc3)N(c3ccc(S(N)(=O)=O)cc3)C2=O)cc1 (stereo not given) | 1 | -8 | -1 | 32 | 60* | 50*
CC(C)Cn1c(=O)c2c(nc3n2CCCN3Cc2ccccc2)n(C)c1=O | -5 | -5 | -3 | 3 | 8 | 25
COc1cccc(CNC(=O)C2CCC(CNS(=O)(=O)c3cccc4cccnc34)CC2)c1 (stereo not given) | 7 | 4 | -1 | -2 | 4 | 16
CN(C)CC(CCC(CN(C)C)C(=O)c1ccccc1)C(=O)c1ccccc1 (stereo not given) | -8 | 47* | x | x | 76* | 98*
O=c1cc(-c2c(F)c(F)c(F)c(F)c2F)oc2c(F)c(F)c(F)c(F)c12 | x | x | 0 | 52* | x | x
Cc1ccc(CNC(=O)c2ccc(S(=O)(=O)N3CCCC3)cc2)cc1 | -6 | 34 | x | x | 5 | x
C=CCSc1nc2ccccc2n1C(=O)/C=C/c1cc(OC)c(OC)c(OC)c1 | -2 | 56* | -2 | 12 | 25 | 39
COc1cccc(NC(=O)c2ccc(S(=O)(=O)N3CCCCC3)cc2)c1 | -6 | 28 | 2 | 12 | -1 | 6
O=C(Cn1nc(C(F)F)cc1C(F)F)NNC(=S)Nc1ccc([N+](=O)[O-])cc1 | 4 | 9 | -8 | 49* | 24 | 48
CCCc1nc2c(s1)CCc1onc(-c3ccc(OC)cc3)c1-2 | -3 | 7 | -1 | -11 | -3 | 2
Cc1cccc(N(CC(=O)NCCSc2nc3ccccc3s2)S(=O)(=O)c2ccccc2)c1 | x | x | -1 | 3 | x | x
CC1=NOC(=O)/C1=C\c1ccc(-c2ccc(Br)cc2)o1 | -3 | 4 | x | x | 41* | 76*
CCCn1c(=N)n(CC(=O)c2ccc(OCC(=O)OC)cc2)c2ccccc21 | 3 | 3 | -3 | 12 | -3 | 15
O=C(CSc1ccc2c(c1)OCCO2)N1CCN(c2ccccc2O)CC1 | 4 | 15 | 14 | -2 | -7 | 3
O=C(OCn1ncc(Cl)c(Cl)c1=O)c1cccc(C(F)(F)F)c1 | -3 | 52* | -1 | 38 | 50* | 59*
Cc1ccc(C)c(/C=N/NC(=S)NCCc2ccccc2)c1 | -2 | 15 | -2 | -2 | 7 | 23
CCN1/C(=C/c2cc[n+](C)cc2)C=Cc2cc(C)ccc21 | 2 | -8 | x | x | 32 | 57*
Oc1ccc(/C=N/NC(=S)NC2CC3CCC2C3)cc1 (stereo not given) | -6 | 49* | 3 | -1 | 9 | 3
O=C(N/N=C/c1cccc2nccnc12)c1ccccc1O | -1 | -6 | -10 | 34 | 40 | 66*
O=C(NC(=S)Nc1ccccc1Cl)c1cncc(Br)c1 | 2 | -4 | -4 | 17 | 34 | 52*
SMILES | HTR2A ag | EBI2 antag | APJ ag | APJ antagonist | CXCR6 block | CCR6 antagonist
CN(CC(=O)Nc1ccccc1Cl)CC(=O)Nc1ccccc1[N+](=O)[O-] | 1 | -6 | 2 | -9 | 5 | 8
Cc1csc(N=Nc2ccc(N(C)C)cc2)[n+]1[O-] | -10 | 14 | x | x | 47* | x
CCCCNC(=O)c1ccc2nc(CC)c(N(C)Cc3ccc(OC)cc3)n2c1 | -6 | 10 | x | x | 0 | x
Cc1cc(C)c(C)c(S(=O)(=O)ON2C(=O)c3ccccc3C2=O)c1C | 9 | -6 | -3 | 20 | 17 | 76*
C=C(C)c1cccc(C(C)(C)NC(=O)NCc2ccc(OC)c(OC)c2)c1 | 24* | 4 | -5 | -3 | -14 | 10
O=C1N/C(=N\S(=O)(=O)c2ccccc2)S/C1=C\c1cc([N+](=O)[O-])ccc1O | -1 | -6 | -3 | 33 | 14 | 15
COc1ccc(C(=O)NCC(=O)OCc2nc(N)nc(Nc3ccccc3C)n2)cc1 | -7 | 6 | -2 | 2 | 1 | -1
COc1ccc(Br)cc1C(=O)CCC(=O)OCC(=O)Nc1cc(C(N)=O)cc(C(N)=O)c1 | -5 | -5 | -5 | 16 | 0 | 18
Nc1nc(-c2ccccc2)c(N=Nc2cccc3ccccc23)s1 | -9 | 11 | -9 | 39 | 43* | 55*
O=P(COCCOCP(=O)(c1ccccc1)c1ccccc1)(c1ccccc1)c1ccccc1 | 7 | -5 | -3 | 5 | 11 | 5
COc1ccc(CC(=O)Nc2ccc(S(=O)(=O)N(C)C3CCN(C)CC3)cc2)cc1 | 2 | -7 | -2 | 10 | 0 | 2
C=CCc1cccc(CNn2cnnc2)c1O | -2 | -5 | -4 | 16 | 62* | 20
COc1cc(/C=N/Nc2nc(C)nc3c2cnn3-c2ccccc2)ccc1O | 7 | 56* | x | x | 3 | -2
C=CCN(CC=C)S(=O)(=O)c1ccc(NC(=S)NC(=O)/C=C/c2cccc3ccccc23)cc1 | -6 | 19 | -3 | 28 | 4 | 52*
NC(=S)NN=Cc1nccc2c(C(F)(F)F)cccc12 | 5 | 12 | x | x | 36 | x
O=C(c1cccs1)c1no[n+]([O-])c1C(=O)c1cccs1 | 1 | 4 | 30* | -7 | -11 | 4
Cc1ccc2nc(-c3ccc(-c4cccc(Cl)c4)cc3)c(NCc3ccccc3)n2c1 | -6 | 58* | 3 | -37 | 12 | 14
COc1cc(C=c2c3ccccc3n3c2cc(-c2ccccc2)[n+]3C)cc(OC)c1OC | 2 | -23 | x | x | -13 | -14
O=C(NNc1ccc([N+](=O)[O-])cc1)c1ccco1 | 2 | -1 | 7 | -9 | 14 | 30
Nc1ccc2c(c1)C(=O)C(=O)c1ccccc1-2 | 1 | -19 | 13 | -34 | 27 | 71*
O=C(NN=Cc1ccc2c(c1)OCO2)c1ccccc1 | -2 | 8 | x | x | -2 | 6
CC(C)(C)n1nnnc1C(c1cc2ccccc2o1)N(Cc1ccccc1)Cc1ccccc1 (stereo not given) | 4 | -6 | x | x | -2 | x

High-throughput results from PubChem.
